Sampled rows, rich in hits. Any-hit rate of the full collection: about 2%.
Hck Nef HTS = blocks Nef-activated human Hck kinase | P08631 | Recombinant Hck-YEEI plus Nef, Z-Lyte FRET kinase assay | inhibition, % at 20 µM | 220,000 tested, 0.68% active | AID 463187;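 active = Hck-Nef kinase inhibition above about 50%, limit read from the data; inactive = inhibition below that limit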;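 also: 0% = DMSO with Hck plus Nef and 100% = Hck alone without Nef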
Diaphorase act = activates diaphorase or chemically reduces, flagging diaphorase assay artifacts; Diaphorase/resazurin coupled assay, resorufin fluorescence, 16 min; hits give high values; 1 = vehicle wells, 0 = NADH-free wells; activation factor at 20 µM; 190,000 tested, 0.005% active; AID 1229;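 active = diaphorase activity raised at least twofold by the compound at 20 µM; inactive = activation factor below 2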
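Assay system: bacterial diaphorase enzyme (C. kluyveri) / Input: enzyme 0.07 U/mL final / Medium: 50 mM HEPES pH 7.4 with 4.542 mM MgCl2, 0.005% Tween 20 / Doses: single compound dose of 20 µM, 1% DMSO final / Incubation: 16 min enzyme reaction, ambient temperature / Signal: fluorescence, excitation 544 nm and emission 590 nm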
eIF4E 4G PPI = blocks eIF4E binding to eIF4G | P63073+Q04637 | TR-FRET eIF4E-eIF4GI(517-606) binding, 2 h | inhibition, % at 21.7 µM | 220,000 tested, 0.37% active | AID 782;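 also: 0% = full FRET control wells and 100% = background wells lacking eIF4GI fragment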
Target sequence (P63073 whole entry, looked up, the tested form may be a part): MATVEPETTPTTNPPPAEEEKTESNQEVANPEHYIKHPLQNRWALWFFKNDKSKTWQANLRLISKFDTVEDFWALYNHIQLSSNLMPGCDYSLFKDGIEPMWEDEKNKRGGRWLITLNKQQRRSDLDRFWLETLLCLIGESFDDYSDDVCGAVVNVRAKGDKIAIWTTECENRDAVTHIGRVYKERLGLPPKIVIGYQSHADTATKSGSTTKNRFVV
Target sequence (Q04637 whole entry, looked up, the tested form may be a part): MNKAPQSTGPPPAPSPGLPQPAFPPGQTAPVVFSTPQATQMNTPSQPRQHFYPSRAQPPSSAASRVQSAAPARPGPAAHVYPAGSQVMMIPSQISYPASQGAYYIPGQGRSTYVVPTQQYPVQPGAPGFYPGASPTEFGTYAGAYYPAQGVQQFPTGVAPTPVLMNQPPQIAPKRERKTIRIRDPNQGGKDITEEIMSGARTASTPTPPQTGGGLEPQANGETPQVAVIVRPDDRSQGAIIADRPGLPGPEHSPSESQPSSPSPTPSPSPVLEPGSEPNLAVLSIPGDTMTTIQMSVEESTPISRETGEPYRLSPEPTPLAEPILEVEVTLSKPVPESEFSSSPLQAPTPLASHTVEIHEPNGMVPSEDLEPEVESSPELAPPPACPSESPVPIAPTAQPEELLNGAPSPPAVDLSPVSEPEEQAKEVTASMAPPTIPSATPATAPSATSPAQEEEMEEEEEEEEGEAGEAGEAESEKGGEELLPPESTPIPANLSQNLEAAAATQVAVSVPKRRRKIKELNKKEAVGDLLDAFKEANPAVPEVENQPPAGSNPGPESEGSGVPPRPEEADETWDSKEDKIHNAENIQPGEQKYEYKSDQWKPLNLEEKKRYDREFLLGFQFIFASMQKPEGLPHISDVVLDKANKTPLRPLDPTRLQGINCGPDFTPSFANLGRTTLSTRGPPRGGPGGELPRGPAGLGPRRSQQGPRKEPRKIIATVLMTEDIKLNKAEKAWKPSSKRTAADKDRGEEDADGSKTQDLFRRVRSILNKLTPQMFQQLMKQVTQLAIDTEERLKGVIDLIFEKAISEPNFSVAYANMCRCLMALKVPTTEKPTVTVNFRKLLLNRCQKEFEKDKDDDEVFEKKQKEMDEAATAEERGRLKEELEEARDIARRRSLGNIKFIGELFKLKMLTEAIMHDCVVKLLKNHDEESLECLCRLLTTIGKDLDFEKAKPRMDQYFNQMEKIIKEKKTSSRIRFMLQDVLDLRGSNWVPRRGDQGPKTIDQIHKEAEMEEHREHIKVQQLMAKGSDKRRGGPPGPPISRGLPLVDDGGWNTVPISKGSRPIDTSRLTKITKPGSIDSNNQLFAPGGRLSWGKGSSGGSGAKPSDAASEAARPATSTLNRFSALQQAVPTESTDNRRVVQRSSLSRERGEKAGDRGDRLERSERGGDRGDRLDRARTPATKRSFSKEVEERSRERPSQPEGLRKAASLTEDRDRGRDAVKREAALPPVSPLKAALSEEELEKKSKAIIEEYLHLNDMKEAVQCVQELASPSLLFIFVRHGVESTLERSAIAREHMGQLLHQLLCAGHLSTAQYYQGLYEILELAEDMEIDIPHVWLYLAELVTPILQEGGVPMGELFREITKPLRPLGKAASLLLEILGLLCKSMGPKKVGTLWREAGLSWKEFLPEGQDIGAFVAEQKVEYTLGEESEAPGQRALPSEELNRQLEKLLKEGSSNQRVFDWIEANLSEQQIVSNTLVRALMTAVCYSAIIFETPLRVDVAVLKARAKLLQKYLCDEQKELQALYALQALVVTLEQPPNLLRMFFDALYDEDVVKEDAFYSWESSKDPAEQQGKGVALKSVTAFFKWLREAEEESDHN
14-3-3 Bad inh = disrupts binding of bovine 14-3-3 zeta to phospho-Bad peptide | P63103 | TR-FRET 14-3-3zeta/Dy647-pBad peptide displacement, 1 h | inhibition, % at 21.7 µM | 220,000 tested, 0.71% active | AID 781;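 active = inhibition above about 70%, limit read from the data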;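 also: 0% = full 14-3-3 plus peptide FRET controls and 100% = background without 14-3-3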
NCF1 inh = blocks human p47phox regulatory protein of NADPH oxidases | AID 1274 | P14598 | 220,000 tested, 0.53% active | p47phox/p22phox peptide binding, fluorescence polarization, 2 h | inhibition, % at 24.7 µM;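 also: 0% = p47phox with labelled peptide and 100% = labelled peptide alone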
Active calls of the source: *; / = no result shown; [ ] = remark or other dose.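 The calls were made as follows, unless noted: active = inhibition above about 30% (limit read from the data); inactive = the rest.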

SMILES	Hck Nef HTS	Diaphorase act	eIF4E 4G PPI	14-3-3 Bad inh	NCF1 inh
COc1ccc2cc(C)c3nnc(SCC(=O)Nc4nc(-c5ccc(F)cc5)cs4)n3c2c1	37.9	1	2.5	86.3*	23.1
O=C(c1cnccn1)N1CCc2ccccc2C1	8.3	1	-1.2	93.3*	-10.7
CCN1CCc2c(sc(NC(=S)NC(=O)c3ccccc3)c2C#N)C1	-0.6	0.8	-0.5	79.0*	-40.4
O=S(=O)(c1cccc2cccnc12)N1CCOCC1	1.1	1	0.7	-6.2	10.9
CCOC(=O)C1(CCCc2ccccc2)CCN(C(=O)CCC2=NNC(=O)CC2)CC1	-9.7	1	0.8	-9.5	0.4
CC(=O)Nc1ccc2c(c1)OCCO2	0.8	0.9	/	/	/
c1ccc(-c2noc(CN3CCN(c4ccccc4)CC3)n2)cc1	1.3	0.8	0.0	2.5	-4.7
O=C(Nc1nc2ccccc2n1CCN1CCOCC1)c1ccc(Cl)cc1	13.1	/	-2.6	-2.6	-11.8
CC1CCCCN1C(=O)Cn1c(=O)n(-c2ccc(F)cc2)c(=O)c2sccc21 (configuration not stated)	-10.1	1.1	75.0*	-12.1	-8.7
Cc1nn(-c2ccccc2)c(Cl)c1/C=N/Nc1nncc(=O)[nH]1	2.9	/	-0.8	-8.6	-3.4
C=CCn1c(=NC(=O)C2COc3ccccc3O2)sc2cccc(OC)c21 (configuration not stated)	9.2	/	2.7	-0.7	-8.7
CS(=O)(=O)N1CCc2cc(C(=O)N3CCCC3)ccc21	11.2	1	3.1	-5.3	20.1
COc1cc(/C=N\NC(=O)c2ccc(C)nc2)ccc1OC(=O)c1ccc2c(c1)OCO2	13.5	1.2	6.1	73.9*	-94.4
CCN(C(=O)c1ccc(NC(C)=O)cc1)c1ccccc1	0.8	0.9	-3.4	6.1	55.3*
Cc1cc(NC(=O)c2cc(-c3cccs3)on2)no1	0.3	1	3.4	-6.5	-5.2
CNC(=S)N(CCc1ccc(S(N)(=O)=O)cc1)C1CC(=O)N(c2ccccc2F)C1=O (configuration not stated)	18.6	0.8	-3.8	79.4*	0.6
CCOC(=O)c1ccc(NC(=O)COc2ccccc2OC)cc1	1.3	0.9	-1.2	82.9*	3.3
COC(=O)CSc1nnc(-c2cccc(NC(=O)c3ccc(C)cc3)c2)n1C	1.5	1	71.8*	37.3	-2.2
C=CCC1(O)CC(c2ccco2)NC(c2ccco2)C1CCC (configuration not stated)	2.0	0.9	2.3	79.4*	4.1
COc1ccc(/C=N/NC(=O)CNC(=O)COc2ccccc2)cc1	2.6	0.9	-1.5	4.6	8.4
COCc1c(C(=O)N/N=C/c2cccc3ccccc23)nnn1-c1nonc1N	3.0	1.1	3.5	-6.4	-2.5
C=CCN(c1ccccc1Cl)S(=O)(=O)c1cc(C(=O)N2CCCC2)ccc1Cl	1.6	/	4.0	5.1	6.1
COc1ccc(-n2c3c(c(=O)[nH]c2=O)C(NS(=O)(=O)c2ccc(Cl)cc2)(C(F)(F)F)C(=O)N3)cc1 (configuration not stated)	24.9	/	1.3	2.3	-3.0
CC(O)CNCCNCc1cccs1 (configuration not stated)	4.1	1	2.0	0.7	-8.2
CC1CCN(Cc2nc(-c3ccccc3)no2)CC1	-0.5	/	2.0	75.7*	-9.6
SMILES	Hck Nef HTS	Diaphorase act	eIF4E 4G PPI	14-3-3 Bad inh	NCF1 inh
O=C1NC(Cc2c[nH]c3ccccc23)C(=O)N1Cc1ccc(CN2C(=O)NC(Cc3c[nH]c4ccccc34)C2=O)cc1 (configuration not stated)	-1.6	0.9	-2.7	-3.6	-7.8
CN(Cc1ccccc1)C(=O)C1CCCN(Cc2ccc(Cl)cc2)C1 (configuration not stated)	2.0	0.8	7.2	75.6*	0.6
O=C(O)CCCN1C(=O)/C(=C/c2ccc(-c3nc4ccccc4s3)o2)SC1=S	-3.7	0.8	-0.2	-1.5	-255.8
N=C1C(c2nc(-c3ccc(Cl)cc3)cs2)=C(O)CN1NC(=O)c1ccc(O)cc1	45.3	/	-11.3	76.5*	-82.1
COC(=O)c1ccc(OS(=O)(=O)N(C)C)cc1	-16.0	0.9	2.1	-2.2	-6.3
CCC(=O)Nc1nc2ccccc2n1CCN1CCOCC1	0.1	0.9	6.1	-0.4	38.3*
Clc1ccc(NNc2ccnc3cc(Cl)ccc23)cc1	3.6	1	-11.5	26.8	-4.4
CCCCOc1ccc(CCC(=O)N/N=C/c2ccco2)cc1	12.8	/	-2.0	-2.8	-7.3
Cc1ccccc1C(=O)N=c1c(C#N)cc2c(=O)n3cccc(C)c3nc2n1Cc1ccco1	12.6	0.7	-2.8	6.6	-18.9
Cc1ccc2cc(C(=O)O)c(C)nc2c1	-0.6	1	-11.0	79.2*	8.0
CCOC(=O)C1CCN(Cc2ccc(F)cc2F)CC1	-2.5	0.9	0.6	76.5*	-4.7
CCc1ccc(OCc2nnc(SCCN3CCOCC3)n2C)cc1	1.3	0.8	-5.2	85.0*	8.1
O=C(O)c1ccc2c(c1)C(=O)/C(=C/c1ccccc1)C2=O	19.4	0.6	9.4	1.5	-27.2
COc1ccc(Cc2nc(C(=O)NCc3ccccc3OC)cs2)cc1	0.7	0.8	4.1	13.7	31.3*
O=C(Cc1cc(=O)oc2cc(O)ccc12)NCC1CCC(C(=O)O)CC1 (configuration not stated)	61.6*	0.9	-13.8	-3.5	-14.4
COc1ccc(C2/C=C\CN(C(=O)c3ccccc3)[C@H](Cc3ccccc3)C(=O)N2Cc2ccc(F)cc2)cc1 (some centres not stated)	21.6	/	60.0*	-5.2	-27.5
O=C1c2ccccc2-c2onc3ccc(N4CCCC4)c1c23	33.9	0.7	34.1*	25.0	-229.1
C=CCC(C)(NCc1ccccc1)c1ccco1 (configuration not stated)	-0.3	0.9	8.4	72.5*	1.7
COC(=O)c1nc(NC2=NCCCCC2)n[nH]1	0.0	1	2.3	-5.9	-3.6
COc1ccccc1S(=O)(=O)Nc1ccc2cn[nH]c2c1	8.7	0.9	21.6	6.0	-7.9
Cc1ccc(Cn2cc(SCC(N)=O)c3ccccc32)cc1	25.2	1	-2.0	-6.1	37.1*
Nc1c(C(=O)NCc2ccco2)sc2nc3c(cc12)C(=O)CCC3	7.6	0.5	31.7*[fluorescence artefact?]	10.1	-17.4
CC(C)(C)N1OC2CC1c1nc3ccccc3n1C2 (configuration not stated)	20.6	/	-5.8	-3.5	50.4*
O=C(Cn1c(O)c(/C=C2\C=Nc3ccccc32)sc1=O)N1CCOCC1	9.1	1.1	3.6	-1.6	-7.5

Screening data deposited in PubChem BioAssay by several laboratories.
